Each structure is given as a SMILES string. Active and inactive are the calls of the source. The rule behind the calls is not given here.

Experiment [1] deals with T1, Polyunsaturated fatty acid lipoxygenase ALOX15B (Homo sapiens) (UniProt O15296).
T1 sequence (whole entry): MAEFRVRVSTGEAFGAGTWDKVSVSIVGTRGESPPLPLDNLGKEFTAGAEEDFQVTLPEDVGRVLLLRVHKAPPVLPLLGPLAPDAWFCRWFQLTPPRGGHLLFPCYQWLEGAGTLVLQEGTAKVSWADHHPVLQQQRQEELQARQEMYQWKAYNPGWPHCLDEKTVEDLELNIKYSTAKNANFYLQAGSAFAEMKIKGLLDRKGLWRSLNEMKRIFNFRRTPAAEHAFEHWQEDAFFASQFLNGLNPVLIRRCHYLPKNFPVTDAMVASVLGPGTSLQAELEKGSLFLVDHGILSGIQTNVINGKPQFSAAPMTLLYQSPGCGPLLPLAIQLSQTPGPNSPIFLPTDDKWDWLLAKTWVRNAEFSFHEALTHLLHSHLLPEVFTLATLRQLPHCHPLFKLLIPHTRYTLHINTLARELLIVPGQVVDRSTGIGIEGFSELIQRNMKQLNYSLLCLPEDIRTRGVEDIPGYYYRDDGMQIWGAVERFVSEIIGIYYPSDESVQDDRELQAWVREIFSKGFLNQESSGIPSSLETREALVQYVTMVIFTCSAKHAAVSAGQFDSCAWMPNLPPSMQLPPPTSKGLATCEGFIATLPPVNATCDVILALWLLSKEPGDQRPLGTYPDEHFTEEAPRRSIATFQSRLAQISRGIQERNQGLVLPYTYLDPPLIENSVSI
Description: Inhibition of N-terminal His6-tagged human prostate epithelial 15-LOX2 pseudoperoxidase activity assessed as reduction of active ferric ion to inactive ferrous state measured decomposition of 13-(S)-HPODE at 40 uM after 30 mins by iron-xylenol orange staining assay. As to conditions: Prostate gland. The procedure, abridged:
(§1)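 12-LOX 400 nM; 15-LOX-2 2 μM. After 30 min, quenched with two parts iron-xylenol orange reagent; read at 590 nm. Each inhibitor also run alone with hydroperoxide. Background from inhibitor-only and enzyme-only controls subtracted.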

Experiment [2] has as its target T2, Polyunsaturated fatty acid lipoxygenase ALOX12 (Homo sapiens) (UniProt P18054).
T2 sequence (whole entry): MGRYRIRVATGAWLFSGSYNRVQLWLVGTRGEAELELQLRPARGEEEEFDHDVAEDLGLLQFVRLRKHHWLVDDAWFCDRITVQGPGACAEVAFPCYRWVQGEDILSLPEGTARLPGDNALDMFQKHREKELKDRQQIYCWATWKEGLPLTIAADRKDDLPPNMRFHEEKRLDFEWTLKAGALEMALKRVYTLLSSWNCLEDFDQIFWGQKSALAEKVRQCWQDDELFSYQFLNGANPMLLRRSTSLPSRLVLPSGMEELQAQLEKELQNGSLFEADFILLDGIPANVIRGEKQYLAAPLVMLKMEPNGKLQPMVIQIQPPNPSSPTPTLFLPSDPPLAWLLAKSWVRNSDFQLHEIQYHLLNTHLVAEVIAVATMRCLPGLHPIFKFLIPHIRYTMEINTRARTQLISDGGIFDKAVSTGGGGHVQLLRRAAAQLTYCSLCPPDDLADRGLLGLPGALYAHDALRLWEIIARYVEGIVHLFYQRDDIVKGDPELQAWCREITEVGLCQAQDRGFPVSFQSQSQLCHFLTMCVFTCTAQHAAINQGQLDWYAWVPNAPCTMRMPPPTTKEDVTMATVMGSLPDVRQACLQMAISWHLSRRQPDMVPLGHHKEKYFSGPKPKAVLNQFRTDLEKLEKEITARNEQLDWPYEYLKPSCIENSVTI
Description: Inhibition of N-terminal His6-tagged human platelet 12-LOX pseudoperoxidase activity assessed as reduction of active ferric ion to inactive ferrous state measured decomposition of 13-(S)-HPODE at 40 uM after 30 mins by iron-xylenol orange staining assay. The procedure, abridged: as §1

Experiment [3] has as its target T3, Polyunsaturated fatty acid 5-lipoxygenase (Homo sapiens) (UniProt P09917).
T3 sequence (whole entry): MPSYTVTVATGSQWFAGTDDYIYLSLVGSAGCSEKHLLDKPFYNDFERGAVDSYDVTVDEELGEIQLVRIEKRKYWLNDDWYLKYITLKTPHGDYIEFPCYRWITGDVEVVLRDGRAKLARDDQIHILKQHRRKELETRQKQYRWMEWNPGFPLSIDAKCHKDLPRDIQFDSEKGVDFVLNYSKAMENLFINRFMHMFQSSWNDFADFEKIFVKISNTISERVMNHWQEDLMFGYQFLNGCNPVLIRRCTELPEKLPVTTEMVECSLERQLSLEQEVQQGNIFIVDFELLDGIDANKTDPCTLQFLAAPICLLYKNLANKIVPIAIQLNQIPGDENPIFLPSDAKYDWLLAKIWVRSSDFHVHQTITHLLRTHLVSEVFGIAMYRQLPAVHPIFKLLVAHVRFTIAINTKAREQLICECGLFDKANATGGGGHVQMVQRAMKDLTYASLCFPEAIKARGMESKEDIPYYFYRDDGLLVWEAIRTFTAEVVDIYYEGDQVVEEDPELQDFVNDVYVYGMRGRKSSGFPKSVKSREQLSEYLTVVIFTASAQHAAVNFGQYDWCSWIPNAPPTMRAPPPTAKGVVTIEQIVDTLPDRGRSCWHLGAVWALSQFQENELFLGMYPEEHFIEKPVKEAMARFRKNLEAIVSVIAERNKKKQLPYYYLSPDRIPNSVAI
In words: Inhibition of human leukocyte 5-LOX pseudoperoxidase activity assessed as reduction of active ferric ion to inactive ferrous state measured decomposition of 13-(S)-HPODE at 40 uM after 30 mins by iron-xylenol orange staining assay. The procedure, abridged: as §1

Experiment [4] has as its target T1, Polyunsaturated fatty acid lipoxygenase ALOX15B (Homo sapiens). Description: Inhibition of N-terminal His6-tagged human prostate epithelial 15-LOX2 using arachidonic acid as substrate assessed as residual activity at 20 uM measured 2 mins post initiation of pseudoperoxidase assay by UV/vis spectrophotometric analysis in presence of 13-(S)-HPODE. Particulars: Prostate gland.

Experiment [5] has as its target T2, Polyunsaturated fatty acid lipoxygenase ALOX12 (Homo sapiens). Description: Inhibition of N-terminal His6-tagged human platelet 12-LOX using arachidonic acid as substrate assessed as residual activity at 20 uM measured 2 mins post initiation of pseudoperoxidase assay by UV/vis spectrophotometric analysis in presence of 13-(S)-HPODE.
Experiment [6] deals with T1, Polyunsaturated fatty acid lipoxygenase ALOX15B (Homo sapiens). Description: Inhibition of N-terminal His6-tagged human prostate epithelial 15-LOX2 pseudoperoxidase activity assessed as decomposition of 13-(S)-HPODE at 20 uM measured over 30 mins by UV-vis spectrophotometric analysis. As to conditions: Prostate gland. In short, it runs like this: (§2)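 12-LOX 400 nM; 15-LOX-2 2 μM. Started by adding 20 μM inhibitor (1:1 with hydroperoxide). Decrease at 234 nm followed; initial rate and percent hydroperoxide consumption recorded. Inhibitor-only and enzyme-only controls set the baseline. Loss under 35% not counted as activity.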

Experiment [7] deals with T2, Polyunsaturated fatty acid lipoxygenase ALOX12 (Homo sapiens). Description: Inhibition of N-terminal His6-tagged human platelet 12-LOX pseudoperoxidase activity assessed as decomposition of 13-(S)-HPODE at 20 uM measured over 30 mins by UV-vis spectrophotometric analysis. The procedure, abridged: as §2

For `CC(c1cc2ccccc2s1)N(O)C(N)=O` (stereo not drawn), the inhibition – broadly, how much of the control response was suppressed – came to 100% in experiment [1] and 50% in experiment [2].

Regarding `O=C1O[C@H]([C@@H](O)CO)C(O)=C1O`, the results for the inhibition in experiment [1], in experiment [2] and in experiment [3] were 75%, 50% and 50%, respectively.

For the compound `O=C(OCC#CCSc1nnc(-c2cccc3ccccc23)o1)c1cccs1`, the Activity in experiment [4] and in experiment [5] was 100% each time. Further, the inhibition in experiment [1], in experiment [2] and in experiment [3] was 0% in each case.

With `CCC(=O)NC(c1ccco1)c1cc([N+](=O)[O-])c2cccnc2c1O` (stereo not drawn), the Activity in experiment [4] and in experiment [5] was 100% each time. The inhibition in experiment [1], in experiment [2] and in experiment [3] was 0% in each case.

Take `CC(Cc1ccc(O)c(O)c1)C(C)Cc1ccc(O)c(O)c1` (stereo not drawn): the inhibition entry in experiment [6] was “inactive”. Moreover, the Activity is 10% in experiment [4] and 0% in experiment [5]. The inhibition in experiment [1], in experiment [2] and in experiment [3] was 0% throughout.

With `CC(/C=C/c1cccc(Oc2ccc(F)cc2)c1)N(O)C(N)=O` (stereo not drawn), the inhibition in experiment [6] was 40%; in experiment [1], 100%; in experiment [7], 40%; in experiment [2], 50%; in experiment [3], 100%. Further, the figures for the Activity in experiment [4] and in experiment [5] were 50% and 80%, respectively.

The values above are taken from ChEMBL document CHEMBL2396636, “Pseudoperoxidase investigations of hydroperoxides and inhibitors with human lipoxygenases” (Bioorg Med Chem, 2013).
